Sampled rows, rich in hits. Any-hit rate of the full collection: about 1.8%.
RanGTP-Impb inh: disruptors of Ran-importin-beta complex formation – biochemical, FRET, CFP-Ran, YFP-importin-beta, homogeneous, primary screen; inhibition, % (test concentration not listed); 300,000 tested, 1.1% active; AID 2216; cell-free CFP-Ran/YFP-importin-beta FRET ratio;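 active = more than half of the replicate wells show a fall in the fluorescence ratio signal beyond about 16%, limit read from the data, passing the limit was not always enough; inconclusive = exactly half of the replicate wells pass the set limit; inactive = fewer than half of replicates pass the limit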
Hck Nef HTS: inhibitors of human Hck kinase activated by Nef; P08631; Recombinant Hck-YEEI plus Nef, Z-Lyte FRET kinase assay; inhibition, % at 20 µM; 220,000 tested, 0.68% active; AID 463187;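 active = Hck-Nef kinase inhibition above about 50%, limit read from the data; inactive = inhibition below that limit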
Runt-SMMHC FRET: blocks binding of human RUNX1 Runt domain to CBFb-SMMHC; Cerulean-Runt/Venus-CBFb-SMMHC FRET ratio 530/480, 1 h; Q01196+Q13951; inhibition, % at 20 µM; 220,000 tested, 0.74% active; AID 1434;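 active = mean inhibition across duplicate retests at 20 µM reaching about 50%, limit read from the data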;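 note: inhibitors lower the FRET ratio by blocking Runt binding to CBFb-SMMHC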
Target sequence (Q01196 whole entry, looked up, the tested form may be a part): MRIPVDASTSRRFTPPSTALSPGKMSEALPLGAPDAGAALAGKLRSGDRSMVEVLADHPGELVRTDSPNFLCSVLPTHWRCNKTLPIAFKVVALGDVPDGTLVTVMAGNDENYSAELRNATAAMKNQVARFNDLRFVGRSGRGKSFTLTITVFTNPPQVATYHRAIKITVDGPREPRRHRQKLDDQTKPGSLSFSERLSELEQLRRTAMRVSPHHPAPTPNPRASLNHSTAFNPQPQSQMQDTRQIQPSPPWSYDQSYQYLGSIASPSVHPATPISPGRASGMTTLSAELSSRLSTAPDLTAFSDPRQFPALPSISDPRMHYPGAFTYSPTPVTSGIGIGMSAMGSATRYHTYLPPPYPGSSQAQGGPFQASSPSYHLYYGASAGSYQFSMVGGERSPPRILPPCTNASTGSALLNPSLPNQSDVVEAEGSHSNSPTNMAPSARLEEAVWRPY
Target sequence (Q13951 whole entry, looked up, the tested form may be a part): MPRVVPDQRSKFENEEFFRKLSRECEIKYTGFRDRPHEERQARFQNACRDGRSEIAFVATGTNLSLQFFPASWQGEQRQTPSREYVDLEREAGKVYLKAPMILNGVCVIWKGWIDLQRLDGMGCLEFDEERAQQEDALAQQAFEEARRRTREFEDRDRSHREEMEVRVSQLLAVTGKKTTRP
Runt-CBFb FRET: Runt domain-CBFb interaction inhibition; 220,000 tested, 0.46% active; inhibition, % at 20 µM; Cerulean-Runt/Venus-CBFb FRET ratio 530/480, 1 h; Q01196+Q13951;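 active = inhibition over about 50% at 20 µM in the single-dose screen, limit read from the data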
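test system = Cerulean-Runt domain fusion protein, energy donor | probe or stimulus = Venus-CBFb binding partner, 100 nM | incubation = two 1 h room-temperature incubations shielded from light | detection = fluorescence energy transfer, 422 nm excitation, 530/480 nm emission | measure = loss of energy transfer signal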
Hck Nef conf: Hck-Nef kinase inhibition, confirmation; Recombinant Hck-YEEI:Nef, Z-Lyte FRET kinase assay; 1,300 tested, 28% active; shares compounds with Hck Nef HTS; calls only at 10 µM; AID 463188;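 active = average inhibition of at least 50%, with Z-scores no higher than 3 in both the phospho-tyrosine peptide and fluorescence counterscreens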
Large screens that a line does not name were inactive (follow-up assays come after a bar, where shown).

COc1ccc(-n2nc(C(=O)Nc3ccc4c(c3)OCO4)c3c4ccccc4n(C)c3c2=O)cc1	none
CCOC(=O)c1[nH]c(C)c(C(=O)OCC(=O)N2CCc3ccccc32)c1C	none
Cc1nc(N2CCC(C)CC2)c2c(C)c(C(=O)Nc3cccc(C(F)(F)F)c3)sc2n1	none
COc1ccc(N=C2NC(=O)/C(=C\C=C\c3ccco3)S2)cc1	Hck Nef HTS 88.1 | Hck Nef conf active
Cc1cccn2c(=O)c(/C=C(\C#N)C(N)=O)c(N3CCN(c4ccccc4)CC3)nc12	none (no result: Hck Nef HTS, Runt-SMMHC FRET, Runt-CBFb FRET)
C=CCNC(=O)/C(C#N)=C/c1c(C)nn(-c2ccccc2)c1Cl	none
C(=N\Nc1ncnc2sc3c(c12)CCC3)/c1ccncc1	Hck Nef HTS 50.6 | Hck Nef conf inactive
Cc1ccccc1NC(=O)NCCCCc1ccccc1	none (no result: Hck Nef HTS, Runt-SMMHC FRET, Runt-CBFb FRET)
Cc1ccc(OCC(=O)OCc2nc3scc(-c4ccccc4)c3c(=O)[nH]2)cc1C	none (no result: Hck Nef HTS, Runt-SMMHC FRET, Runt-CBFb FRET)
N#CC1=C(N)Oc2cc(N)ccc2C1C1CCCCC1 (configuration not stated)	RanGTP-Impb inh 96.6, Hck Nef HTS 50.7, Runt-SMMHC FRET 81.6, Runt-CBFb FRET 50.5 | Hck Nef conf inactive
COc1ccc(C(=O)CSc2nnc(-c3ccco3)c(-c3ccco3)n2)cc1	Hck Nef HTS 85 | Hck Nef conf inactive
COc1cccc(-c2coc3c(C)c4oc(=O)c(CCC(=O)O)c(C)c4cc23)c1	none (no result: Hck Nef HTS, Runt-SMMHC FRET, Runt-CBFb FRET)
Cc1ccccc1C(=O)Nc1nc(-c2cccnc2)cs1	Hck Nef HTS 51 | Hck Nef conf active
Nc1c(Cl)ncnc1N/N=C/c1ccc(O)cc1	Hck Nef HTS 52 | Hck Nef conf inactive
C/C(N)=C(/C#N)C(=O)CSc1nc2ccccc2c(=O)n1Cc1ccc(C)cc1	Hck Nef HTS 55.4 (no result: Runt-CBFb FRET) | Hck Nef conf inactive
COc1ccc2cc(CN(Cc3ccco3)C(=S)NCC3CCCO3)c(=O)[nH]c2c1 (configuration not stated)	none (no result: Runt-SMMHC FRET, Runt-CBFb FRET)
COc1ccc(-c2cc(C(=O)Nc3ccc(C(N)=O)cc3)c3ccccc3n2)cc1	none (no result: Hck Nef HTS, Runt-SMMHC FRET, Runt-CBFb FRET)
CC(C)c1ccc(/C=N/n2cnnc2)cc1	none
CN(C)CCCN1C(=O)C(=O)/C(=C(/O)c2ccccc2)C1c1ccccn1 (configuration not stated)	none (no result: RanGTP-Impb inh, Hck Nef HTS)
C=CCOc1ccc(/C=C2\SC(=S)N(C(C(=O)O)c3ccccc3)C2=O)cc1 (configuration not stated)	Hck Nef HTS 51 | Hck Nef conf active
O=CNn1cnc2c(oc3nc(-c4ccccc4)cc(-c4ccco4)c32)c1=O	Hck Nef HTS 55 | Hck Nef conf inactive
COc1ccccc1N1CCN(C(=O)CSc2nc(C)c(C)c(=O)[nH]2)CC1	RanGTP-Impb inh inconclusive, Hck Nef HTS 66 | Hck Nef conf inactive
CCOc1ccccc1C1C(C#N)=C(N)Oc2cc(N)ccc21 (configuration not stated)	RanGTP-Impb inh 139, Runt-SMMHC FRET 105
CCc1ccc(C(=O)C(C)OC(=O)CNS(=O)(=O)c2ccc(C)cc2)cc1 (configuration not stated)	none (no result: Hck Nef HTS, Runt-SMMHC FRET, Runt-CBFb FRET)
Cc1nn(C(=O)c2cccs2)c(C)c1CN1C(=O)c2ccccc2C1=O	none
N=c1c(C(=O)NCc2ccccc2)cc2c(=O)n3ccccc3nc2n1Cc1ccco1	RanGTP-Impb inh 78 (no result: Runt-SMMHC FRET)
NC(=S)n1[nH]c(-c2ccc([N+](=O)[O-])cc2)c(N=Nc2cccc(Cl)c2)c1=O	none (no result: Hck Nef HTS) | Hck Nef conf active
O=c1cc(-c2ccc(O)cc2)oc2cc(O)cc(O)c12	none (no result: Hck Nef HTS, Runt-SMMHC FRET, Runt-CBFb FRET)
O=S(=O)(Nc1ncccn1)c1ccc(-n2cnnn2)cc1	RanGTP-Impb inh inconclusive
COc1ccc(NC(=O)CSc2nncn2C)cc1	none (no result: Hck Nef HTS, Runt-SMMHC FRET, Runt-CBFb FRET)
N#CC1=C(N)Oc2cc(N)ccc2C1c1cccc(F)c1 (configuration not stated)	RanGTP-Impb inh 38 (no result: Hck Nef HTS, Runt-SMMHC FRET, Runt-CBFb FRET)
Nc1nn2cc(-c3ccccc3)nc2c2ccccc12	Hck Nef HTS 50 | Hck Nef conf active
O=C(N=Nc1c(O)[nH]c2ccccc12)c1cc(NS(=O)(=O)c2cccs2)cc(NS(=O)(=O)c2cccs2)c1	Hck Nef HTS 88 | Hck Nef conf active
Cc1csc2c(=O)sc(NC(=O)c3cccs3)nc12	Runt-SMMHC FRET 87
C=C1CCN([C@@H](Cc2ccccc2)C(=O)NCc2ccc(Cl)cc2)S(=O)(=O)c2ccccc21	none (no result: Hck Nef HTS, Runt-SMMHC FRET, Runt-CBFb FRET)
Cc1ccc(C)c(Nc2c([N+](=O)[O-])c(=O)oc3ccccc23)c1	none
COc1ccc(-n2nc(C(=O)Nc3ccc(OC)c(OC)c3)c3c4ccccc4n(C)c3c2=O)cc1	Hck Nef HTS 89.4 | Hck Nef conf active
CN(Cc1ccccc1)Cc1c(O)ccc2ccccc12	none (no result: Hck Nef HTS, Runt-SMMHC FRET, Runt-CBFb FRET)

Compound activity deposited in PubChem by several laboratories.
